# Laboratory results taken from ChEMBL document CHEMBL5724801, “EUbOPEN Chemogenomics Library - Multiplex” (2024).
# Several values for one entry are separate records, joined by “and”; a condition that tells them apart may be missing. Equal values may be shown once.
# How the values were obtained:
# HEK-293T = experiment: Multiplex assay against HEK293T; type: toxicity, cell-based; details: human
# Method in brief: (§1)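 Hoechst33342, BioTracker Green Microtubule Cytoskeleton Dye, MitoTracker Red and Annexin V Alexa Fluor 680 were added to live cells at seeding, and imaging on a CQ1 microscope at 37°C and 5% CO2 followed compound addition. Gating by CellPathfinder machine learning separated cells into Hoechst high-intensity objects or normal cells, then normal cells into healthy, pyknosed or fragmented nuclei, then pyknosed cells into mitotic or apoptotic. Per cents of healthy-nucleus cells are reported for the tubulin, mitochondrial-mass and membrane-permeability phenotypes.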
# Fibroblast = experiment: Multiplex assay against human fibroblast; type: toxicity, cell-based; method in brief: as §1
# [1] = 24 h, 10 µM, compound concentration 10 uM
# [2] = 48 h, 1 µM, compound concentration 1 uM
# [3] = 48 h, 10 µM, compound concentration 10 uM
# [4] = 12 h, 1 µM, compound concentration 1 uM
# [5] = 12 h, 10 µM, compound concentration 10 uM
# [6] = 24 h, 1 µM, compound concentration 1 uM
smiles,measurement,setting,value
CN(C)CCCn1cc(C2=C(c3c[nH]c4ccccc34)C(=O)NC2=O)c2ccccc21 [GF-109203],Population Fragmented Nuclei (%),HEK-293T; [1],2.62% and 2.48%
same,Population Hoechst High Intensity Objects (%),HEK-293T; [1],0%
same,Population Membrane Permeable-Phenotype (%),HEK-293T; [1],0%
same,Population Mitochondria Different-Phenotype (%),HEK-293T; [1],40.74% and 16.67%
same,Population Mitotic Cells (%),HEK-293T; [1],72.83% and 75.54%
same,Population Normal (%),HEK-293T; [1],100%
same,Population Pyknosed Nuclei (%),HEK-293T; [1],50.29% and 86.34%
same,Population Tubulin-Different-Phenotype (%),HEK-293T; [1],84.57% and 50%
same,Total Cell Count,HEK-293T; [1],344 and 161
same,Population Apoptotic (%),HEK-293T; [2],10.45% and 22.58%
same,Population Fragmented Nuclei (%),HEK-293T; [2],0.57% and 1.08%
same,Population Healthy Nuclei (%),HEK-293T; [2],84.04% and 48.92%
same,Population Hoechst High Intensity Objects (%),HEK-293T; [2],0%
same,Population Membrane Permeable-Phenotype (%),HEK-293T; [2],3.01% and 1.1%
same,Population Mitochondria Different-Phenotype (%),HEK-293T; [2],32.1% and 38.46%
same,Population Mitotic Cells (%),HEK-293T; [2],89.55% and 77.42%
same,Population Normal (%),HEK-293T; [2],100%
same,Population Apoptotic (%),HEK-293T; [3],45.68% and 29.41%
same,Population Fragmented Nuclei (%),HEK-293T; [3],1.92% and 2.34%
same,Population Healthy Nuclei (%),HEK-293T; [3],46.15% and 18.13%
same,Population Hoechst High Intensity Objects (%),HEK-293T; [3],0% and 0.58%
same,Population Membrane Permeable-Phenotype (%),HEK-293T; [3],1.39% and 9.68%
same,Population Mitochondria Different-Phenotype (%),HEK-293T; [3],87.5% and 58.06%
same,Population Mitotic Cells (%),HEK-293T; [3],54.32% and 70.59%
same,Population Normal (%),HEK-293T; [3],100% and 99.42%
same,Population Pyknosed Nuclei (%),HEK-293T; [3],51.92% and 79.53%
same,Total Cell Count,HEK-293T; [3],312 and 172
same,Population Apoptotic (%),Fibroblast; [4],9.09% and 22.5%
same,Population Healthy Nuclei (%),Fibroblast; [4],57.53% and 77.2%
same,Population Hoechst High Intensity Objects (%),Fibroblast; [4],0%
same,Population Membrane Permeable-Phenotype (%),Fibroblast; [4],4.67% and 8.05%
same,Population Mitochondria Different-Phenotype (%),Fibroblast; [4],13.08% and 28.19%
same,Population Mitotic Cells (%),Fibroblast; [4],90.91% and 77.5%
same,Population Normal (%),Fibroblast; [4],100%
same,Population Pyknosed Nuclei (%),Fibroblast; [4],29.57% and 20.73%
same,Population Tubulin-Different-Phenotype (%),Fibroblast; [4],29.91% and 44.3%
same,Total Cell Count,Fibroblast; [4],186 and 193
same,Population Apoptotic (%),Fibroblast; [5],5.95% and 14.93%
same,Population Fragmented Nuclei (%),Fibroblast; [5],4.14% and 6.85%
same,Population Healthy Nuclei (%),Fibroblast; [5],46.15% and 47.26%
same,Population Hoechst High Intensity Objects (%),Fibroblast; [5],0%
same,Population Membrane Permeable-Phenotype (%),Fibroblast; [5],14.1% and 14.49%
same,Population Mitochondria Different-Phenotype (%),Fibroblast; [5],57.69% and 36.23%
same,Population Mitotic Cells (%),Fibroblast; [5],94.05% and 85.07%
same,Population Normal (%),Fibroblast; [5],100%
same,Population Pyknosed Nuclei (%),Fibroblast; [5],49.7% and 45.89%
same,Population Tubulin-Different-Phenotype (%),Fibroblast; [5],84.62% and 86.96%
same,Total Cell Count,Fibroblast; [5],169 and 146
same,Population Fragmented Nuclei (%),Fibroblast; [6],6.12% and 5.42%
same,Population Healthy Nuclei (%),Fibroblast; [6],63.78% and 77.34%
same,Population Hoechst High Intensity Objects (%),Fibroblast; [6],0%
same,Population Membrane Permeable-Phenotype (%),Fibroblast; [6],11.2% and 2.55%
same,Population Mitochondria Different-Phenotype (%),Fibroblast; [6],10.4% and 22.93%
same,Population Mitotic Cells (%),Fibroblast; [6],98.31% and 85.71%
same,Population Normal (%),Fibroblast; [6],100%
same,Population Pyknosed Nuclei (%),Fibroblast; [6],30.1% and 17.24%
same,Population Tubulin-Different-Phenotype (%),Fibroblast; [6],35.2% and 51.59%
same,Total Cell Count,Fibroblast; [6],196 and 203
same,Population Fragmented Nuclei (%),Fibroblast; [1],6.7% and 5.38%
same,Population Healthy Nuclei (%),Fibroblast; [1],54.19% and 38.46%
same,Population Hoechst High Intensity Objects (%),Fibroblast; [1],0%
same,Population Membrane Permeable-Phenotype (%),Fibroblast; [1],11.34% and 10%
same,Population Mitochondria Different-Phenotype (%),Fibroblast; [1],50.52% and 40%
same,Population Mitotic Cells (%),Fibroblast; [1],95.71% and 80.82%
same,Population Normal (%),Fibroblast; [1],100%
same,Population Pyknosed Nuclei (%),Fibroblast; [1],39.11% and 56.15%
same,Population Tubulin-Different-Phenotype (%),Fibroblast; [1],94.85% and 94%
same,Total Cell Count,Fibroblast; [1],179 and 130
same,Population Fragmented Nuclei (%),Fibroblast; [2],9.05% and 3.52%
same,Population Healthy Nuclei (%),Fibroblast; [2],77.62% and 88.94%
same,Population Hoechst High Intensity Objects (%),Fibroblast; [2],0%
same,Population Membrane Permeable-Phenotype (%),Fibroblast; [2],3.07% and 7.91%
same,Population Mitochondria Different-Phenotype (%),Fibroblast; [2],12.27% and 18.64%
same,Population Mitotic Cells (%),Fibroblast; [2],92.86% and 66.67%
same,Population Normal (%),Fibroblast; [2],100%
same,Population Pyknosed Nuclei (%),Fibroblast; [2],13.33% and 7.54%
same,Population Tubulin-Different-Phenotype (%),Fibroblast; [2],25.15% and 48.02%
same,Total Cell Count,Fibroblast; [2],210 and 199
same,Population Apoptotic (%),Fibroblast; [3],20.9% and 48.15%
same,Population Fragmented Nuclei (%),Fibroblast; [3],6.19% and 13.29%
same,Population Healthy Nuclei (%),Fibroblast; [3],59.28% and 30.07%
same,Population Hoechst High Intensity Objects (%),Fibroblast; [3],0%
same,Population Mitochondria Different-Phenotype (%),Fibroblast; [3],56.52% and 46.51%
same,Population Mitotic Cells (%),Fibroblast; [3],79.1% and 51.85%
same,Population Normal (%),Fibroblast; [3],100%
same,Population Pyknosed Nuclei (%),Fibroblast; [3],34.54% and 56.64%
same,Population Tubulin-Different-Phenotype (%),Fibroblast; [3],93.04% and 86.05%
same,Total Cell Count,Fibroblast; [3],194 and 143
